Measured values from ChEMBL document CHEMBL1137710, “Synthesis and in vitro antitumor activity of new quinoxaline derivatives” (2009).

How the values were obtained:
Type in all cases: functional
SF-268 = experiment: Anticancer activity against human SF268 cells assessed as cell growth at 100 uM after 48 hrs by sulforhodamine B assay; settings: SF-268, 48 h, read-out: Activity
MCF7 = experiment: Anticancer activity against human MCF7 cells assessed as cell growth at 100 uM after 48 hrs by sulforhodamine B assay; settings: MCF7, 48 h, read-out: Activity
[1] = Growth inhibition of human […] cells after 48 hrs by sulforhodamine B assay
Procedure, shortened: (§1)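 NCI 60-human-tumor-cell-line panel, with compounds tested over a 5-log dose range. Values are taken from dose-response curves as log10 molar concentrations: GI50 is 50% net growth inhibition, TGI is total growth inhibition, and LC50 is 50% net cell death.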

[2] = Growth inhibition of human Hs 578T cells after 48 hrs by sulforhodamine B assay; procedure, shortened: as §1
MDA-MB-231 = experiment: Growth inhibition of human MDA-MB-231 cells after 48 hrs by sulforhodamine B assay; settings: MDA-MB-231, 48 h; procedure, shortened: as §1
786-0 = experiment: Growth inhibition of human 786-0 cells after 48 hrs by sulforhodamine B assay; settings: 786-0, 48 h; procedure, shortened: as §1
RXF 393 = experiment: Growth inhibition of human RXF393 cells after 48 hrs by sulforhodamine B assay; settings: RXF 393, 48 h; procedure, shortened: as §1
DU-145 = experiment: Growth inhibition of human DU145 cells after 48 hrs by sulforhodamine B assay; settings: DU-145, 48 h; procedure, shortened: as §1
COLO 205 = experiment: Growth inhibition of human COLO205 cells after 48 hrs by sulforhodamine B assay; settings: COLO 205, 48 h; procedure, shortened: as §1
CAKI-1 = experiment: Growth inhibition of human Caki1 cells after 48 hrs by sulforhodamine B assay; settings: CAKI-1, 48 h; procedure, shortened: as §1
SW-620 = experiment: Growth inhibition of human SW620 cells after 48 hrs by sulforhodamine B assay; settings: SW-620, 48 h
Procedure, shortened: (§2)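 Run in the NCI 60-human-tumour-cell-line panel, tested over a 5-log dose range. Dose–response curves gave three values per cell line, each as a log10 molar concentration: GI50 (50% inhibition of net cell growth), TGI (total inhibition of net growth) and LC50 (50% net cell death). The mean graph midpoint is the arithmetic mean over all lines, with insensitive lines entered at the highest concentration tested.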

LOX IMVI = experiment: Growth inhibition of human LOXIMVI cells after 48 hrs by sulforhodamine B assay; procedure, shortened: as §1
NCI/ADR-RES = experiment: Growth inhibition of human NCI/ADR-RES cells after 48 hrs by sulforhodamine B assay; procedure, shortened: as §1
MDA-MB-435 = experiment: Growth inhibition of human MDA-MB-435 cells after 48 hrs by sulforhodamine B assay; settings: MDA-MB-435, 48 h; procedure, shortened: as §1
PC-3 = experiment: Growth inhibition of human PC3 cells after 48 hrs by sulforhodamine B assay; settings: PC-3, 48 h; procedure, shortened: as §1
OVCAR-8 = experiment: Growth inhibition of human OVCAR8 cells after 48 hrs by sulforhodamine B assay; settings: OVCAR-8, 48 h; procedure, shortened: as §1
SNB-19 = experiment: Growth inhibition of human SNB19 cells after 48 hrs by sulforhodamine B assay; settings: SNB-19, 48 h; procedure, shortened: as §2
NCI-H23 = experiment: Growth inhibition of human NCI-H23 cells after 48 hrs by sulforhodamine B assay; settings: NCI-H23, 48 h; procedure, shortened: as §1
A549 = experiment: Growth inhibition of human A549 cells after 48 hrs by sulforhodamine B assay; settings: A549, 48 h; procedure, shortened: as §1
KM12 = experiment: Growth inhibition of human KM12 cells after 48 hrs by sulforhodamine B assay; settings: KM12, 48 h; procedure, shortened: as §1
M14 = experiment: Growth inhibition of human M14 cells after 48 hrs by sulforhodamine B assay; settings: M14, 48 h; procedure, shortened: as §1
SF-295 = experiment: Growth inhibition of human SF295 cells after 48 hrs by sulforhodamine B assay; settings: SF-295, 48 h; procedure, shortened: as §1
NCI-H460 = experiment: Growth inhibition of human NCI-H460 cells after 48 hrs by sulforhodamine B assay; settings: NCI-H460, 48 h; procedure, shortened: as §1
HCT-116 = experiment: Growth inhibition of human HCT116 cells after 48 hrs by sulforhodamine B assay; settings: HCT-116, 48 h; procedure, shortened: as §1
U-251 = experiment: Growth inhibition of human U251 cells after 48 hrs by sulforhodamine B assay; settings: U-251, 48 h; procedure, shortened: as §2
SK-OV-3 = experiment: Growth inhibition of human SKOV3 cells after 48 hrs by sulforhodamine B assay; settings: SK-OV-3, 48 h; procedure, shortened: as §1
OVCAR-5 = experiment: Growth inhibition of human OVCAR5 cells after 48 hrs by sulforhodamine B assay; settings: OVCAR-5, 48 h; procedure, shortened: as §1
TK-10 = experiment: Growth inhibition of human TK10 cells after 48 hrs by sulforhodamine B assay; settings: TK-10, 48 h; procedure, shortened: as §2
[3] = read-out: pLC50 (the source's name) (converted)

## COc1ccc(Sc2nc3cc(N)cc(N)c3nc2-c2ccccc2)cc1
SF-268
  growth at 100 µM: 7%
MCF7
  growth at 100 µM: 8%
[1]
  GI50: 3.98 µM
  LC50: > 100 µM
[1]; read-out: pTGI (converted)
  TGI: 85.1 µM
[2]
  GI50: > 100 µM
[2]; [3]
  CC50: > 100 µM
[2]; read-out: pTGI (converted)
  TGI: > 100 µM
MDA-MB-231
  GI50: > 100 µM
MDA-MB-231; [3]
  CC50: > 100 µM
MDA-MB-231; read-out: pTGI (converted)
  TGI: > 100 µM
786-0
  GI50: 13.2 µM
786-0; [3]
  CC50: 70.8 µM
786-0; read-out: pTGI (converted)
  TGI: 30.2 µM
RXF 393
  GI50: 3.09 µM
RXF 393; [3]
  CC50: > 100 µM
RXF 393; read-out: pTGI (converted)
  TGI: 17 µM
DU-145
  GI50: 16.2 µM
DU-145; [3]
  CC50: 69.2 µM
DU-145; read-out: pTGI (converted)
  TGI: 33.1 µM
COLO 205
  GI50: 19.5 µM
  LC50 (50% net cell kill): > 100 µM
COLO 205; read-out: pTGI (converted)
  TGI: > 100 µM
CAKI-1
  GI50: 13.2 µM
CAKI-1; [3]
  CC50: > 100 µM
CAKI-1; read-out: pTGI (converted)
  TGI: 52.5 µM
SW-620
  GI50: 26.3 µM
SW-620; [3]
  CC50: > 100 µM
SW-620; read-out: pTGI (converted)
  TGI: > 100 µM
LOX IMVI
  GI50: 51.3 µM
  LC50: > 100 µM
LOX IMVI; read-out: pTGI (converted)
  TGI: > 100 µM
NCI/ADR-RES
  GI50: > 100 µM
NCI/ADR-RES; [3]
  CC50: > 100 µM
NCI/ADR-RES; read-out: pTGI (converted)
  TGI: > 100 µM
MDA-MB-435
  GI50: > 100 µM
MDA-MB-435; [3]
  CC50: > 100 µM
MDA-MB-435; read-out: pTGI (converted)
  TGI: > 100 µM
PC-3
  GI50: 1.74 µM
PC-3; [3]
  CC50: 19.1 µM
PC-3; read-out: pTGI (converted)
  TGI: 5.13 µM
OVCAR-8
  GI50: > 100 µM
OVCAR-8; [3]
  CC50: > 100 µM
OVCAR-8; read-out: pTGI (converted)
  TGI: > 100 µM
SNB-19
  GI50: > 100 µM
  LC50: > 100 µM
SNB-19; read-out: pTGI (converted)
  TGI: > 100 µM
NCI-H23
  GI50: > 100 µM
  LC50 (50% net cell kill concentration): > 100 µM
NCI-H23; read-out: pTGI (converted)
  TGI: > 100 µM
A549
  GI50: 42.7 µM
  LC50: > 100 µM
A549; read-out: pTGI (converted)
  TGI: > 100 µM
KM12
  GI50: 28.2 µM
  LC50 (50% net cell kill): > 100 µM
KM12; read-out: pTGI (converted)
  TGI: > 100 µM
M14
  GI50: > 100 µM
M14; [3]
  CC50: > 100 µM
M14; read-out: pTGI (converted)
  TGI: > 100 µM
SF-295
  GI50: > 100 µM
  LC50 (50% net cell kill): > 100 µM
SF-295; read-out: pTGI (converted)
  TGI: > 100 µM
NCI-H460
  GI50: 20 µM
  LC50 (50% net cell kill): > 100 µM
NCI-H460; read-out: pTGI (converted)
  TGI: > 100 µM
HCT-116
  GI50: 14.8 µM
  LC50 (concentration causing 50% net cell death): > 100 µM
HCT-116; read-out: pTGI (converted)
  TGI: > 100 µM
U-251
  GI50: > 100 µM
  LC50 (50% net cell kill): > 100 µM
U-251; read-out: pTGI (converted)
  TGI: > 100 µM
SK-OV-3
  GI50: 33.1 µM
SK-OV-3; [3]
  CC50: > 100 µM
SK-OV-3; read-out: pTGI (converted)
  TGI: > 100 µM
OVCAR-5
  GI50: > 100 µM
OVCAR-5; [3]
  CC50: > 100 µM
OVCAR-5; read-out: pTGI (converted)
  TGI: > 100 µM
TK-10
  GI50: 12.9 µM
TK-10; [3]
  CC50: 72.4 µM
TK-10; read-out: pTGI (converted)
  TGI: 30.2 µM
